High-throughput results deposited in PubChem BioAssay by several laboratories.
ATG4B inh – ATG4B protease inhibitors, primary screen, biochemical, fluorescence, uHTS | Cysteine protease ATG4B (Homo sapiens), Q9Y4P1 | AID 504462, 2011 | ATG4B cleavage of LC3-PLA2, NBD-HPC fluorescence, 1 h | 340,000 compounds, 0.51% hits | inhibition, % at 8.33 µM; in the data active = inhibition above about 40%
Target sequence (Q9Y4P1 whole entry, looked up): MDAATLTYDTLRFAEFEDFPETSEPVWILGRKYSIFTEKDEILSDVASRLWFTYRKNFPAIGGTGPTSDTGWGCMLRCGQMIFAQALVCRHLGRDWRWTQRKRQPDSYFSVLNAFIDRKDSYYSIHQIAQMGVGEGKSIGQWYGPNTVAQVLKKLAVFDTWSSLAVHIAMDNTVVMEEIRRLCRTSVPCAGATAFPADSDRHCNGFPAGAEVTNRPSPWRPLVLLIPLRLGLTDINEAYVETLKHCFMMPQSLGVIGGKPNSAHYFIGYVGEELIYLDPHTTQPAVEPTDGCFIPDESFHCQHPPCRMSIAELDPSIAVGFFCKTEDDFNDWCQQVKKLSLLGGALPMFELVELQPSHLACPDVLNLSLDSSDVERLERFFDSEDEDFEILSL
UCH37 DUB inh – inhibitors of human UCH37 deubiquitinase, primary screen, biochemical, Ub-AMC cleavage, fluorescence; Ubiquitin carboxyl-terminal hydrolase isozyme L5 (Homo sapiens), Q9Y5K5; 330,000 compounds, 0.33% hits; inhibition, % (test concentration not listed); purified proteasome/UCH37;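 active = mean inhibition over replicate wells above about 20%, limit read from the data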
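Test system – human UCH37 enzyme supplied as purified proteasome complex · Incubation – 30 min preincubation with enzyme, 25 min cleavage at room temperature · Detection – AMC fluorescence from Ub-AMC cleavage, excitation 355 nm, emission 460 nm · Benchmarks – no-proteasome wells (full inhibition) and compound-free wells (no inhibition)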
NadD block – inhibitors of S. aureus NadD, primary screen, biochemical, colorimetric, uHTS; Nicotinate-nucleotide adenylyltransferase NadD (Staphylococcus aureus N315); purified NadD enzyme, colorimetric absorbance read-out; inhibition, % at 20 µM; 360,000 compounds, 0.78% hits; AID 602399, 2012; in the data active = inhibition above about 26%
NR3A LBD binder – binders of NR3A ligand-binding domain, primary screen, biophysical, differential scanning fluorimetry, uHTS. NR3A LBD differential scanning fluorimetry, Tm shift; 0% = protein alone, 100% = glycine-bound protein. Tm shift relative to glycine control, % at 25 µM. 340,000 compounds, 2.5% hits. AID 1259313, 2017;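 active = melting temperature shift of at least 10% of the positive control shift, at one fixed dose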
SENP1 FRET inh – human SENP1 catalytic domain inhibitors, primary screen, biochemical, FRET, uHTS | 360,000 compounds, 0.21% hits | recombinant SENP1 catalytic domain, CyPet-SUMO1-YPet FRET cleavage | inhibition, % at 10 µM | Sentrin-specific protease 1 (Homo sapiens), Q9P0U3;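 active = inhibition at least 30% at 10 µM, raw YFP signal under a set limit, fluorescence ratio 0.5 to 1.5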
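System: Recombinant human SENP1 catalytic domain, His6-tagged | Incubation: Enzyme reaction for 50 min at room temperature, dark | Medium: Tris pH 8 with BME, BSA, NP40 and catalase | Also added: 25 nM SUMO1 FRET substrate | Compound: 10 µM single point, 0.5% DMSO | Measured by: FRET fluorescence in CFP and YFP emission channels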
Each line names hits and unclear results; the compound was inactive in the other large screens. An excerpt weighted towards active compounds, which were near 3.6% of everything screened.

COc1c(Cl)cc(Cl)cc1/C=N/NC(=O)c1nnn(-c2nonc2N)c1CN1CCC(C)CC1	NR3A LBD binder 12.2 (no result: UCH37 DUB inh)
Cc1cccc(-c2cc3nc4c(c(N5CCC6(CC5)OCCO6)n3n2)CCCC4)c1	NR3A LBD binder 15
CC(=NNC(=S)NCc1ccccc1)c1ccc2ccccc2c1OC(F)F	none (no result: ATG4B inh, NadD block, NR3A LBD binder, SENP1 FRET inh)
COc1cc2c(cc1OC)C(COc1ccc(F)cc1)NCC2 (stereo not given)	NR3A LBD binder 271
NC(=O)c1ccc(NC(=O)COC(=O)CCCc2c[nH]c3ccccc23)cc1	NR3A LBD binder 10
Cc1ccc(C)c(-c2cc(C(=O)NNC(=S)NCC(C)C)c3ccccc3n2)c1	NR3A LBD binder 12.2
CC(C)(C)OC(=O)NCc1ccc(NC(=O)c2nc[nH]c2C(=O)NCCCNC(=O)c2[nH]cnc2C(=O)Nc2ccc(CNC(=O)OC(C)(C)C)cc2)cc1	none (no result: UCH37 DUB inh)
CCOC(=O)Cn1cc(/C=N/N2C(=O)C3C4C=CC(C4)C3C2=O)c2ccccc21 (stereo not given)	none (no result: UCH37 DUB inh)
O=C(/C=C/c1ccc(N2CCC(c3ccccc3)=N2)cc1)c1ccccc1	NR3A LBD binder 30 (no result: NadD block, SENP1 FRET inh)
COc1cccc(C(=O)Oc2cc3c4c(c2)C(C)=CC(C)(C)N4C(=O)C3=O)c1	none
C[C@H]1[C@H](C)CC[C@]2(C(=O)O)CC[C@]3(C)C(=CC[C@@H]4[C@@]5(C)CC[C@H](O)C(C)(C)[C@@H]5CC[C@]43C)[C@H]12	NadD block 47
O=C(NN=Cc1c[nH]c2ccccc12)c1cc(-c2ccc3ccccc3c2)n[nH]1	none (no result: ATG4B inh, NadD block, NR3A LBD binder, SENP1 FRET inh)
O=C(O)c1cccc(CSc2nnc(COc3ccccc3)o2)c1	NR3A LBD binder 11.4
C=CCSC1=N/C(=C\c2ccc(C(=O)O)cc2)C(=O)S1	none
CCN1C(=O)[C@H]2[C@H]3[C@H](O)[C@H](O)CC(=NO[C@H](C)c4cn([C@H](CO)Cc5ccccc5)nn4)[C@@H]3CC[C@H]2C1=O	none (no result: ATG4B inh, NadD block, NR3A LBD binder, SENP1 FRET inh)
CCCCCNC(=O)C(=O)C1C(=O)Nc2ccccc21 (stereo not given)	NR3A LBD binder 28
Fc1ccc(NC(=S)N/N=C/c2cccc(Br)c2)c(F)c1	NR3A LBD binder 32.0 (no result: UCH37 DUB inh)
Cc1cccc(-c2noc(CCC(=O)N3CCN(c4cc(C)ccc4C)CC3)n2)c1	NR3A LBD binder 17
Cc1ccc(-n2[nH]c(C)c(C=Nc3ccc4[nH]c(=O)[nH]c4c3)c2=O)cc1C	NR3A LBD binder 16
O=C(Nc1ccccc1)Nc1nnc(Cc2ccc([N+](=O)[O-])cc2)s1	NR3A LBD binder 16.0
COc1ccc(-c2nnc(SCC(=O)Nc3sc4c(c3C#N)CCC4)n2CC2CCCO2)cc1 (stereo not given)	none
Oc1cc2c(cc1C(c1ccc(Cl)c(Cl)c1)N1CCCC1)OCO2 (stereo not given)	NR3A LBD binder 40
Cc1ccc(-n2c(SCC(=O)NN=Cc3ccccc3C(=O)O)nnc2-c2ccccc2)cc1	none (no result: ATG4B inh, NadD block, NR3A LBD binder, SENP1 FRET inh)
COC(=O)C1=C(C)NC(=O)/C1=C\c1cc(C)n(-c2ccc(F)cc2)c1C	none
COc1cc2c(cc1NC(=O)c1cc(-c3cccnc3)nc3ccc(C)cc13)oc1ccccc12	none
CC(=O)Nc1ccc(-c2cc(-c3ccccc3)nc(-c3ccccc3)n2)cc1	NR3A LBD binder 36
CCC(CC)n1[nH]c(=O)cc1N	NR3A LBD binder 14
Cc1ccc(C=NNc2nc3ccccc3[nH]2)s1	none (no result: ATG4B inh, NadD block, NR3A LBD binder, SENP1 FRET inh)
COC(=O)C1=C(C)NC(=O)/C1=C\c1cc(C)n(-c2cccc(C)c2)c1C	NadD block 32
S=c1[nH]nc(COc2ccccc2)n1N=C/C=C/c1ccco1	none (no result: ATG4B inh, NadD block, NR3A LBD binder, SENP1 FRET inh)
Cc1cc(C)nc(SCc2ccc(C(=O)NN=Cc3ccc(C(=O)O)cc3)cc2)n1	none (no result: ATG4B inh, NadD block, NR3A LBD binder, SENP1 FRET inh)
Cc1cccc(-c2cc(C(=O)Nc3sc(C)c(C)c3C(N)=O)c3ccccc3n2)c1	NR3A LBD binder 14.7
NC(=O)c1c(NC(=O)CSc2nnc(-c3ccco3)n2-c2ccccc2)sc2c1CCC2	none
CCCc1cc(-c2[nH]ncc2-c2ccc3c(c2)OCCCO3)c(O)cc1O	NR3A LBD binder 12.0
CCCCC(C)=NNC(=O)NC1CCCCC1	none (no result: ATG4B inh, NadD block, NR3A LBD binder, SENP1 FRET inh)
Cc1[nH]c2ccccc2c1/C=N/NC(=O)c1cccc(S(=O)(=O)Nc2cccc(C(F)(F)F)c2)c1	NR3A LBD binder 28 (no result: UCH37 DUB inh)
CCOC(=O)c1c2c(n(Cc3ccccc3)c1C)C(=O)C(=O)c1ccccc1-2	none (no result: UCH37 DUB inh)
O=C(NCc1ccc(F)cc1)c1cccc2c1C(=O)c1ccc(N3CCC(Cc4ccccc4)CC3)cc1S2(=O)=O	none
COc1cc(NC(=O)c2ccco2)c(C(=O)OCC(=O)c2c[nH]c3ccccc23)cc1OC	NR3A LBD binder 14.1
